Data published in ChEMBL document CHEMBL1671716, “Antimicrobial susceptibility patterns for recent clinical isolates of anaerobic bacteria in South Korea” (2010).
Values after ≈ are worked out from the molar mass of the structure shown.

Legend:
[1] = system: Bacteroides fragilis; assay: Antimicrobial activity against Bacteroides fragilis after 48 hrs by agar dilution method; format: functional
Outline: (§1)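 MICs on clinical anaerobe isolates by the CLSI agar dilution method. Inoculum of 10^5 CFU applied with a Steers replicator. Plates incubated 48 h at 37°C in an anaerobic chamber.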

[2] = system: Schaalia odontolytica; assay: Antimicrobial activity against Actinomyces odontolyticus after 48 hrs by agar dilution method; format: functional; outline: as §1
[3] = system: Bacteroides thetaiotaomicron; assay: Antimicrobial activity against Bacteroides thetaiotaomicron assessed as percent susceptible isolates after 48 hrs by agar dilution method; format: functional
[4] = system: Bifidobacterium adolescentis; assay: Antimicrobial activity against Bifidobacterium adolescentis assessed as percent resistant isolates after 48 hrs by agar dilution method; format: functional
Outline: (§2)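 CLSI agar dilution on recent Korean clinical anaerobe isolates. Inoculum 10^5 CFU per spot by replicator. Plates incubated in an anaerobic chamber at 37°C for 48 h. For piperacillin plus tazobactam, tazobactam was held constant at 4 μg/ml. Resistance and susceptibility rates derived from MICs.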

[5] = system: Clostridium perfringens; assay: Antimicrobial activity against Clostridium perfringens after 48 hrs by agar dilution method; format: functional
[6] = system: Prevotella intermedia; assay: Antimicrobial activity against Prevotella intermedia assessed as percent susceptible isolates after 48 hrs by agar dilution method; format: functional
Outline: (§3)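 CLSI agar dilution (M11-A7); inoculum 10^5 CFU applied by replicator; plates incubated anaerobically 48 h at 37°C. For piperacillin-tazobactam, tazobactam held constant at 4 μg/ml.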

[7] = system: Clostridioides difficile; assay: Antimicrobial activity against Clostridium difficile after 48 hrs by agar dilution method; format: functional
[8] = system: Bacteroides ovatus; assay: Antimicrobial activity against Bacteroides ovatus after 48 hrs by agar dilution method; format: functional; outline: as §1
[9] = system: Bifidobacterium adolescentis; assay: Antimicrobial activity against Bifidobacterium adolescentis after 48 hrs by agar dilution method; format: functional; outline: as §1
[10] = system: Schaalia meyeri; assay: Antimicrobial activity against Actinomyces meyeri assessed as percent resistant isolates after 48 hrs by agar dilution method; format: functional; outline: as §2
[11] = system: Parvimonas micra; assay: Antimicrobial activity against Peptostreptococcus micros assessed as percent susceptible isolates after 48 hrs by agar dilution method; format: functional; outline: as §2
[12] = system: Hoylesella oralis; assay: Antimicrobial activity against Prevotella oralis after 48 hrs by agar dilution method; format: functional; outline: as §3
[13] = system: Eggerthella lenta; assay: Antimicrobial activity against Eubacterium lentum assessed as percent resistant isolates after 48 hrs by agar dilution method; format: functional; outline: as §2
[14] = system: Phocaeicola vulgatus; assay: Antimicrobial activity against Bacteroides vulgatus assessed as percent resistant isolates after 48 hrs by agar dilution method; format: functional; outline: as §2
[15] = system: Peptostreptococcus anaerobius; assay: Antimicrobial activity against Peptostreptococcus anaerobius after 48 hrs by agar dilution method; format: functional; outline: as §3
[16] = system: Bacteroides thetaiotaomicron; assay: Antimicrobial activity against Bacteroides thetaiotaomicron assessed as percent resistant isolates after 48 hrs by agar dilution method; format: functional; outline: as §2
[17] = system: Actinomyces naeslundii; assay: Antimicrobial activity against Actinomyces naeslundii assessed as percent resistant isolates after 48 hrs by agar dilution method; format: functional; outline: as §2
[18] = system: Hoylesella oralis; assay: Antimicrobial activity against Prevotella oralis assessed as percent susceptible isolates after 48 hrs by agar dilution method; format: functional
Outline: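 CLSI agar dilution MIC testing of clinical isolates. 10^5 CFU spotted by replicator, plates incubated 48 h at 37°C in an anaerobic chamber. Susceptibility rates derived from the MICs.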

[19] = system: Prevotella bivia; assay: Antimicrobial activity against Prevotella bivia assessed as percent resistant isolates after 48 hrs by agar dilution method; format: functional; outline: as §2
[20] = system: Anaerococcus prevotii; assay: Antimicrobial activity against Anaerococcus prevotii assessed as percent resistant isolates after 48 hrs by agar dilution method; format: functional; outline: as §2
[21] = system: Finegoldia magna; assay: Antimicrobial activity against Finegoldia magna after 48 hrs by agar dilution method; format: functional; outline: as §3
[22] = system: Parabacteroides distasonis; assay: Antimicrobial activity against Bacteroides distasonis after 48 hrs by agar dilution method; format: functional; outline: as §1
[23] = system: Finegoldia magna; assay: Antimicrobial activity against Finegoldia magna assessed as percent susceptible isolates after 48 hrs by agar dilution method; format: functional; outline: as §3
[24] = system: Prevotella buccae; assay: Antimicrobial activity against Prevotella buccae assessed as percent resistant isolates after 48 hrs by agar dilution method; format: functional, Segatella buccae; outline: as §2
[25] = system: Actinomyces naeslundii; assay: Antimicrobial activity against Actinomyces naeslundii after 48 hrs by agar dilution method; format: functional; outline: as §1
[26] = system: Peptostreptococcus anaerobius; assay: Antimicrobial activity against Peptostreptococcus anaerobius assessed as percent susceptible isolates after 48 hrs by agar dilution method; format: functional; outline: as §2
[27] = system: Clostridium perfringens; assay: Antimicrobial activity against Clostridium perfringens assessed as percent susceptible isolates after 48 hrs by agar dilution method; format: functional
[28] = system: Phocaeicola vulgatus; assay: Antimicrobial activity against Bacteroides vulgatus assessed as percent susceptible isolates after 48 hrs by agar dilution method; format: functional
[29] = system: Bacteroides fragilis; assay: Antimicrobial activity against Bacteroides fragilis assessed as percent resistant isolates after 48 hrs by agar dilution method; format: functional; outline: as §2
[30] = system: Bacteroides thetaiotaomicron; assay: Antimicrobial activity against Bacteroides thetaiotaomicron after 48 hrs by agar dilution method; format: functional; outline: as §1
[31] = system: Eubacterium sp.; assay: Antimicrobial activity against Eubacterium sp. assessed as percent resistant isolates after 48 hrs by agar dilution method; format: functional; outline: as §2
[32] = system: Fusobacterium varium; assay: Antimicrobial activity against Fusobacterium varium after 48 hrs by agar dilution method; format: functional; outline: as §3
[33] = system: Prevotella bivia; assay: Antimicrobial activity against Prevotella bivia after 48 hrs by agar dilution method; format: functional; outline: as §3
[34] = system: Clostridioides difficile; assay: Antimicrobial activity against Clostridium difficile assessed as percent susceptible isolates after 48 hrs by agar dilution method; format: functional
[35] = system: Prevotella buccae; assay: Antimicrobial activity against Prevotella buccae assessed as percent susceptible isolates after 48 hrs by agar dilution method; format: functional, Segatella buccae; outline: as §3
[36] = system: Bacteroides caccae; assay: Antimicrobial activity against Bacteroides caccae assessed as percent resistant isolates after 48 hrs by agar dilution method; format: functional; outline: as §2
[37] = system: Schaalia meyeri; assay: Antimicrobial activity against Actinomyces meyeri after 48 hrs by agar dilution method; format: functional; outline: as §1
[38] = system: Bacteroides ovatus; assay: Antimicrobial activity against Bacteroides ovatus assessed as percent resistant isolates after 48 hrs by agar dilution method; format: functional; outline: as §2
[39] = system: Actinomyces israelii; assay: Antimicrobial activity against Actinomyces israelii after 48 hrs by agar dilution method; format: functional; outline: as §1
[40] = system: Fusobacterium nucleatum; assay: Antimicrobial activity against Fusobacterium nucleatum after 48 hrs by agar dilution method; format: functional; outline: as §3
[41] = system: Eubacterium sp.; assay: Antimicrobial activity against Eubacterium sp. after 48 hrs by agar dilution method; format: functional; outline: as §3
[42] = system: Eubacterium sp.; assay: Antimicrobial activity against Eubacterium sp. assessed as percent susceptible isolates after 48 hrs by agar dilution method; format: functional; outline: as §3
[43] = system: Parabacteroides distasonis; assay: Antimicrobial activity against Bacteroides distasonis assessed as percent susceptible isolates after 48 hrs by agar dilution method; format: functional
[44] = system: Prevotella intermedia; assay: Antimicrobial activity against Prevotella intermedia assessed as percent resistant isolates after 48 hrs by agar dilution method; format: functional; outline: as §2
[45] = system: Clostridioides difficile; assay: Antimicrobial activity against Clostridium difficile assessed as percent resistant isolates after 48 hrs by agar dilution method; format: functional
[46] = system: Actinomyces israelii; assay: Antimicrobial activity against Actinomyces israelii assessed as percent susceptible isolates after 48 hrs by agar dilution method; format: functional
[47] = system: Actinomyces israelii; assay: Antimicrobial activity against Actinomyces israelii assessed as percent resistant isolates after 48 hrs by agar dilution method; format: functional; outline: as §2
[48] = system: Finegoldia magna; assay: Antimicrobial activity against Finegoldia magna assessed as percent resistant isolates after 48 hrs by agar dilution method; format: functional; outline: as §2

CO[C@@]1(NC(=O)C2SC(=C(C(N)=O)C(=O)O)S2)C(=O)N2C(C(=O)O)=C(CSc3nnnn3C)CS[C@@H]21 (stereo not given in full) [CEFOTETAN]
MIC50 [1]: 8 µg/mL (≈ 13.9 µM)
MIC90 [1]: 64 µg/mL (≈ 111 µM)
MIC50 [2]: 4 µg/mL (≈ 6.95 µM)
MIC90 [2]: 64 µg/mL (≈ 111 µM)
Activity [3]: 89%
Activity [4]: 0%
MIC50 [5]: 0.25 µg/mL (≈ 0.434 µM)
MIC90 [5]: 1 µg/mL (≈ 1.74 µM)
Activity [6]: 100%
MIC [7]: 8 µg/mL (≈ 13.9 µM)
MIC50 [7]: 8 µg/mL (≈ 13.9 µM)
MIC90 [7]: 128 µg/mL (≈ 222 µM)
MIC50 [8]: > 128 µg/mL
MIC90 [8]: > 128 µg/mL
MIC50 [9]: 4 µg/mL (≈ 6.95 µM)
MIC90 [9]: 64 µg/mL (≈ 111 µM)
Activity [10]: 15%
Activity [11]: 31%
MIC50 [12]: 4 µg/mL (≈ 6.95 µM)
MIC90 [12]: 64 µg/mL (≈ 111 µM)
Activity [13]: 15%
Activity [14]: 86%
MIC50 [15]: 4 µg/mL (≈ 6.95 µM)
MIC90 [15]: 64 µg/mL (≈ 111 µM)
Activity [16]: 86%
Activity [17]: 15%
Activity [18]: 72%
Activity [19]: 17%
Activity [20]: 0%
MIC50 [21]: 1 µg/mL (≈ 1.74 µM)
MIC90 [21]: 2 µg/mL (≈ 3.47 µM)
MIC50 [22]: > 128 µg/mL
MIC90 [22]: > 128 µg/mL
Activity [23]: 100%
Activity [24]: 17%
MIC50 [25]: 4 µg/mL (≈ 6.95 µM)
MIC90 [25]: 64 µg/mL (≈ 111 µM)
Activity [26]: 62%
Activity [27]: 100%
Activity [28]: 89%
Activity [29]: 14%
MIC50 [30]: > 128 µg/mL
MIC90 [30]: > 128 µg/mL
Activity [31]: 15%
MIC [32]: 0.06 µg/mL (≈ 0.104 µM)
MIC50 [33]: 4 µg/mL (≈ 6.95 µM)
MIC90 [33]: 64 µg/mL (≈ 111 µM)
Activity [34]: 83%
Activity [35]: 72%
Activity [36]: 86%
MIC50 [37]: 4 µg/mL (≈ 6.95 µM)
MIC90 [37]: 64 µg/mL (≈ 111 µM)
Activity [38]: 86%
MIC50 [39]: 4 µg/mL (≈ 6.95 µM)
MIC90 [39]: 64 µg/mL (≈ 111 µM)
MIC [40]: 0.06 µg/mL (≈ 0.104 µM)
MIC50 [41]: 4 µg/mL (≈ 6.95 µM)
MIC90 [41]: 64 µg/mL (≈ 111 µM)
Activity [42]: 85%
Activity [43]: 89%
Activity [44]: 0%
Activity [45]: 17%
Activity [46]: 85%
Activity [47]: 15%
Activity [48]: 0%

Cc1ncc([N+](=O)[O-])n1CCO [METRONIDAZOLE]
MIC50 [1]: 2 µg/mL (≈ 11.7 µM)
MIC90 [1]: 2 µg/mL (≈ 11.7 µM)
MIC50 [2]: 16 µg/mL (≈ 93.5 µM)
MIC90 [2]: > 128 µg/mL
Activity [3]: 100%
MIC [5]: 0.02 µg/mL (≈ 0.117 µM)
MIC50 [5]: 0.03 µg/mL (≈ 0.175 µM)
MIC90 [5]: 0.06 µg/mL (≈ 0.351 µM)
Activity [6]: 100%
MIC50 [7]: 1 µg/mL (≈ 5.84 µM)
MIC90 [7]: 1 µg/mL (≈ 5.84 µM)
MIC50 [8]: 2 µg/mL (≈ 11.7 µM)
MIC90 [8]: 2 µg/mL (≈ 11.7 µM)
MIC50 [9]: 16 µg/mL (≈ 93.5 µM)
MIC90 [9]: > 128 µg/mL
Activity [11]: 0%
MIC50 [12]: 4 µg/mL (≈ 23.4 µM)
MIC90 [12]: 8 µg/mL (≈ 46.7 µM)
Activity [14]: 0%
MIC50 [15]: 0.5 µg/mL (≈ 2.92 µM)
MIC90 [15]: 1 µg/mL (≈ 5.84 µM)
Activity [16]: 0%
Activity [18]: 100%
Activity [19]: 0%
Activity [20]: 0%
MIC [21]: 0.5 µg/mL (≈ 2.92 µM)
MIC50 [21]: 0.5 µg/mL (≈ 2.92 µM)
MIC90 [21]: 1 µg/mL (≈ 5.84 µM)
MIC50 [22]: 2 µg/mL (≈ 11.7 µM)
MIC90 [22]: 2 µg/mL (≈ 11.7 µM)
Activity [23]: 100%
Activity [24]: 0%
MIC50 [25]: 16 µg/mL (≈ 93.5 µM)
MIC90 [25]: > 128 µg/mL
Activity [26]: 100%
Activity [27]: 100%
Activity [28]: 100%
Activity [29]: 0%
MIC50 [30]: 2 µg/mL (≈ 11.7 µM)
MIC90 [30]: 2 µg/mL (≈ 11.7 µM)
MIC [32]: 0.13 µg/mL (≈ 0.76 µM)
MIC50 [33]: 4 µg/mL (≈ 23.4 µM)
MIC90 [33]: 8 µg/mL (≈ 46.7 µM)
Activity [34]: 100%
Activity [35]: 100%
Activity [36]: 0%
MIC50 [37]: 16 µg/mL (≈ 93.5 µM)
MIC90 [37]: > 128 µg/mL
Activity [38]: 0%
MIC50 [39]: 16 µg/mL (≈ 93.5 µM)
MIC90 [39]: > 128 µg/mL
MIC [40]: 0.13 µg/mL (≈ 0.76 µM)
MIC50 [41]: 16 µg/mL (≈ 93.5 µM)
MIC90 [41]: > 128 µg/mL
Activity [42]: 46%
Activity [43]: 100%
Activity [44]: 0%
Activity [45]: 0%
Activity [46]: 46%
Activity [48]: 0%
